What all share (format): functional
Assay [1] is filed under the species Rattus norvegicus. As to the kind of experiment: Decrease in tone in estrogen-primed rat uterus at 20 uM in Ca+2-free solution. An outline of the steps: (§1)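 Uterine strips from estradiol benzoate-primed (100 μg Kg⁻¹ ip, 24 h) virgin female Wistar rats, 200-250 g, in Sund's PSS (Ca²⁺-free, Na⁺/Ca²⁺-free, or K⁺/Ca²⁺-free with KCl omitted), 32°C, 95% O₂/5% CO₂, 0.5 g resting force. One 20 μM application per strip. Isometric tension decline measured at 120 min, as % of the agent's maximal tension increase. Mean ± s.e.m.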

For assay [2], the species on record is Rattus norvegicus. Put plainly: Decrease in tone in estrogen-primed rat uterus at 20 uM in [Ca2+] free K+free solution. The procedure, abridged: as §1
The species named for assay [3] is Rattus norvegicus. As to the kind of experiment: Decrease in tone in estrogen-primed rat uterus at 20 uM in [Ca2+] free Na+free solution. The procedure, abridged: as §1
The species named for assay [4] is Rattus norvegicus. Put plainly: Duration of plateau(min) in estrogen-primed rat uterus at 20 uM in Ca+2-free solution. An outline of the steps:
(§2)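 Estrus-confirmed, oestrogen-primed rat uterine longitudinal strips in Ca²⁺-free, Na⁺/Ca²⁺-free or K⁺/Ca²⁺-free Sund's PSS at 32°C, gassed 95% O₂/5% CO₂. Strips equilibrated 45 min, then given repeated ACh 1 mM until responses were reproducible. A single 20 μM dose per strip. Contraction plateau duration (min) taken from isometric recordings. Mean ± s.e.m.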

The species entered for assay [5] is Rattus norvegicus. As to the kind of experiment: Duration of plateau(min) in estrogen-primed rat uterus at 20 uM in [Ca2+] free K+free solution. An outline of the steps:
as §2

The species entered for assay [6] is Rattus norvegicus. As to the kind of experiment: Duration of plateau(min) in estrogen-primed rat uterus at 20 uM in [Ca2+] free Na+free solution. The procedure, abridged:
as §2

The species named for assay [7] is Rattus norvegicus. As to the kind of experiment: Emax value in estrogen-primed rat uterus at 20 uM in [Ca2+] free Na+free solution. An outline of the steps:
(§3)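 Strips from oestrogen-primed Wistar rat uterus, 0.5 g resting force, in Sund's PSS variants (Ca²⁺-free; Na⁺- and Ca²⁺-free; K⁺- and Ca²⁺-free) at 32°C. A single 20 μM addition per strip. Maximal isometric contraction expressed as % of the maximal tension evoked by ACh 1 mM in the same strip. Mean ± s.e.m.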

For assay [8], the species on record is Rattus norvegicus. Put plainly: Emax value in estrogen-primed rat uterus at 20 uM in Ca+2-free solution. The procedure, abridged: as §3
The species entered for assay [9] is Rattus norvegicus. Put plainly: Emax value in estrogen-primed rat uterus at 20 uM in Ca+2-free K+free solution. An outline of the steps: as §3
The species entered for assay [10] is Rattus norvegicus. Put plainly: Time to peak tension(min) in estrogen-primed rat uterus at 20 uM in Ca+2-free solution. An outline of the steps:
(§4)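 Isometric recording at 32°C of uterine strips from estrogen-primed (100 μg Kg⁻¹ ip estradiol benzoate, 24 h prior) female Wistar rats, in Ca²⁺-free, Na⁺/Ca²⁺-free or K⁺/Ca²⁺-free Sund's PSS. Each strip received one 20 μM application. Time to peak tension (min) measured from the onset of the tension increase. Mean ± s.e.m.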

For assay [11], the species on record is Rattus norvegicus. As to the kind of experiment: Time to peak tension(min) in estrogen-primed rat uterus at 20 uM in [Ca2+] free K+free solution. An outline of the steps: as §4
For assay [12], the species on record is Rattus norvegicus. Put plainly: Time to peak tension(min) in estrogen-primed rat uterus at 20 uM in [Ca2+] free Na+free solution. An outline of the steps:
as §4

As for `C=C1[C@@H](O)[C@@H]2O[C@@]3(CCC2O[C@@H]1[C@@H](O)C[C@H](C)C1O[C@@]2(CCCCO2)CC[C@H]1C)CC[C@H](/C=C/[C@@H](C)[C@@H]1CC(C)=C[C@@]2(O[C@H](C[C@@](C)(O)C(=O)O)CC[C@H]2O)O1)O3` (some centres undefined), the values for the Decrease in tone in the assay listed under Rattus norvegicus [1], in the assay filed under Rattus norvegicus [2] and in the assay filed under Rattus norvegicus [3] were 92.8, 98 and 93.3, respectively. In addition, the Duration of plateau in the assay listed under Rattus norvegicus [4] was found to be 3.7 min; in the assay filed under Rattus norvegicus [5] it was 2.9 min; in the assay listed under Rattus norvegicus [6] it was 4.2 min. Moreover, the Emax was found to be 186.5 in the assay listed under Rattus norvegicus [7], 101.7 in the assay listed under Rattus norvegicus [8] and 135.2 in the assay listed under Rattus norvegicus [9]. Further, the “Time to peak tension” value in the assay filed under Rattus norvegicus [10] amounted to 23 min; in the assay listed under Rattus norvegicus [11] it was 20.7 min; in the assay listed under Rattus norvegicus [12], 30.3 min.

For `C=C1[C@@H](O)[C@@H]2O[C@]3(CC[C@H](/C=C/[C@@H](C)[C@@H]4CC(C)=C[C@@]5(O[C@H](C[C@@](C)(O)C(=O)O)CC[C@H]5O)O4)O3)CC[C@H]2O[C@@H]1[C@@H](O)C[C@H](C)[C@H]1O[C@@]2(CCCCO2)CC[C@H]1C` [OKADAIC ACID], the Decrease in tone in the assay filed under Rattus norvegicus [1] worked out at 85.7; in the assay filed under Rattus norvegicus [2] it was 58.1; in the assay filed under Rattus norvegicus [3], 94.8. In addition, the Duration of plateau stood at 2.1 min in the assay listed under Rattus norvegicus [4], 12.8 min in the assay listed under Rattus norvegicus [5] and 3.8 min in the assay listed under Rattus norvegicus [6]. Further, the Emax is 150.8 in the assay listed under Rattus norvegicus [7], 107.9 in the assay filed under Rattus norvegicus [8] and 6.2 in the assay filed under Rattus norvegicus [9]. Further, the “Time to peak tension” value in the assay filed under Rattus norvegicus [10] is listed as 27.2 min; in the assay listed under Rattus norvegicus [11], 28.5 min; in the assay filed under Rattus norvegicus [12], 25.1 min.

For the origin of these results see ChEMBL document CHEMBL1130800, “Complexation of okadaic acid: a preliminary study” (1998).
